Source: PubChem
NR2E3 ag-1: agonists of human NR2E3 nuclear receptor. Q9Y5X4. CHO-S Gal4-NCOR/VP16-NR2E3 two-hybrid, luciferase. inhibition of corepressor binding, % at 3.98 µM. 360,000 tested, 0.35% active. AID 602229;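 active means inhibition above the mean of all tested compounds plus 3 SD, cut at about 70% in these data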;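 further: higher means lower luciferase signal from less NR2E3 corepressor binding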
Target sequence (Q9Y5X4 whole entry, looked up, the tested form may be a part): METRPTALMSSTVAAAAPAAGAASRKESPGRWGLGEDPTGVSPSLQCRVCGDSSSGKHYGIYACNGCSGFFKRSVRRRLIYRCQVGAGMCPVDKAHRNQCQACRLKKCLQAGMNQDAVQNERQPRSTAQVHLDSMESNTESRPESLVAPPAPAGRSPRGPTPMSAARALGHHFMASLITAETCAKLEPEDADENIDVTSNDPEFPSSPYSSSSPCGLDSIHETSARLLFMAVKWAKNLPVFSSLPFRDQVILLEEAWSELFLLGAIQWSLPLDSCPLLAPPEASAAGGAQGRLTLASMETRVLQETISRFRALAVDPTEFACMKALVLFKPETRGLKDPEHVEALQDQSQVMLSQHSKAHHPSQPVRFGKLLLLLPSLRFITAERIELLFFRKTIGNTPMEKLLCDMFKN
697 NFkB inh: inhibitors of the PMA/ionomycin-induced NF-kB reporter in 697 B cells | 697 B-cell NF-kB luciferase reporter, 16 h | inhibition, % at 4 µM | 330,000 tested, 0.33% active; in the data active means inhibition above about 35%
GalR3 antag: human GalR3 antagonism; HEK293 GalR3-CNG cAMP membrane potential fluorescence; galR3 body fused to GalR1 C-terminus; inhibition, % at 3 µM; O60755; 360,000 tested, 0.44% active;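 active means inhibition above the screen-wide average plus 3 SD, cut at about 13% in these data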;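 further: forskolin and galanin both at EC90 stimulate the cells; cAMP rise reported by CNG channel membrane potential dye signal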
Target sequence (O60755 1-299 limits assumed): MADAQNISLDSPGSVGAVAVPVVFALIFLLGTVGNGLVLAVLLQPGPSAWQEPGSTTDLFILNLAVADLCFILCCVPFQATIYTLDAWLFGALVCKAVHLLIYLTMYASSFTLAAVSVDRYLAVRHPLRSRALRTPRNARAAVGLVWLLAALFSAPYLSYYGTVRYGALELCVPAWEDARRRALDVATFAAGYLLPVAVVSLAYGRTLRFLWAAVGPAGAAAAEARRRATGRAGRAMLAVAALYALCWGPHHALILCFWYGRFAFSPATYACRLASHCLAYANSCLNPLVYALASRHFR
NR2E3 ag-2: activates human photoreceptor nuclear receptor NR2E3. GST-NR2E3/biotin-RetCOR TR-FRET, 1536-well. Q9Y5X4. inhibition of corepressor binding, % at 4.78 µM. 320,000 tested, 0.12% active;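 active means percent inhibition above the cutoff of mean plus 3 SD of all tested compounds, set per screening campaign, cut at about 20% in these data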
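System: GST-tagged NR2E3 plus biotinylated RetCOR corepressor; Buffer or medium: pH 7.5 Tris-based buffer; Probe or stimulus: RetCOR corepressor, biotinylated, 7 nM; Doses: compound at 4.8 µM, single dose; Schedule: 5 h incubation at 4 °C; Technique: time-resolved FRET; Evaluation: percent inhibition of TR-FRET ratio; Replication: one well per compound, singlicate testing.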
Jurkat NFkB inh: lowers PMA/ionomycin-induced NF-kB signal in Jurkat cells. PMA/ionomycin-induced NF-kB luciferase reporter, luminescence. inhibition, % at 4 µM. AID 435003. 330,000 tested, 0.53% active; in the data active means inhibition above about 50%
Gli-Sufu antag: Gli-Sufu pathway antagonism. AID 588413. 340,000 tested, 0.74% active. inhibition, % at 5 µM. Sufu-KO-LIGHT fibroblasts, Gli luciferase reporter luminescence;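 active means inhibition above about 55%, limit read from the data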
NR2E3 ag conf: NR2E3 agonism confirmed in two-hybrid assay; shares compounds with NR2E3 ag-1; CHO-S mammalian two-hybrid NR2E3-NCOR, luciferase luminescence; inhibition, % at 3.98 µM; 2,300 tested, 51% active;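 active means average inhibition above a cutoff equal to the mean inhibition of all tested compounds plus one SD, cut at about 70% in these data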
GAL4-VP16 luc: reduces GAL4-VP16 reporter signal in NR2E3 counterscreen. shares compounds with NR2E3 ag-1. CHO-S GAL4-VP16 luciferase reporter, luminescence. inhibition, % at 3.98 µM. 2,300 tested, 29% active. AID 624379;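 active means mean inhibition above a cutoff equal to the average over all tested compounds plus one standard deviation, cut at about 70% in these data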;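 further: luciferase from a UAS reporter driven by GAL4-VP16 transactivation; higher means less reporter light so more repression of VP16 activity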
GalR3 antag conf: GalR3 (human) antagonism, confirmation. shares compounds with GalR3 antag. HEK293 GalR3 CNG cAMP biosensor, membrane potential fluorescence; galR3 fused to GalR1 carboxy tail; challenged with forskolin and galanin at EC90. inhibition, % at 3 µM. 1,600 tested, 59% active. AID 652245;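 active means inhibition above the primary screen's cutoff, the mean inhibition of all screened compounds plus 3 SD, cut at about 13% in these data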
HEK-CNG parental: acts as nonspecific agonist in parental HEK-CNG cells | 1,600 tested, 10% active | shares compounds with GalR3 antag | HEK293-CNG parental cells, cAMP membrane potential fluorescence; normalised: DMSO wells 0%, forskolin wells 100% | activation, % at 3 µM | AID 652268; in the data active means activation above about 1.3%
Of the large screens only hits and unclear results are named; the others gave an inactive call (follow-up assays come after a bar, where shown). In the library only some 1.8% were active in any assay of this set; here they are far more common.

COc1ccc(NC(=O)N(C)C[C@@H]2OCc3cnnn3CCCC(=O)N([C@H](C)CO)C[C@H]2C)c(OC)c1	none (no result: NR2E3 ag-1, 697 NFkB inh, NR2E3 ag-2, Jurkat NFkB inh, Gli-Sufu antag)
CC12CCC(O)CC1=CCC1C2CCC2(C)C(c3ccn[nH]3)CCC12 (stereo not drawn)	NR2E3 ag-1 82.0 (no result: 697 NFkB inh, NR2E3 ag-2, Jurkat NFkB inh) | NR2E3 ag conf inactive | GAL4-VP16 luc inactive
Cc1occc1C(=O)N1CCN(c2ccc(Cl)c(Cl)c2)CC1	none | NR2E3 ag conf 81.0 | GAL4-VP16 luc inactive
CC(=O)c1c(O)cc(O)cc1CC(=O)O	none
O=S(=O)(c1ccc2c(c1)OCCO2)N1CCC(n2nnc3cc(C(F)(F)F)ccc32)CC1	none | NR2E3 ag conf inactive | GAL4-VP16 luc inactive
COc1ccccc1CNc1ncnc2sccc12	NR2E3 ag-1 100.2, GalR3 antag 76.5 | NR2E3 ag conf 92.2 | GAL4-VP16 luc 76.2 | GalR3 antag conf 103.6 | HEK-CNG parental inactive
COc1cc(NC(=O)C2(C)CCCN2C(=O)C(C)C)cc(OC)c1OC (stereo not drawn)	none (no result: 697 NFkB inh, NR2E3 ag-2, Jurkat NFkB inh, Gli-Sufu antag)
COCCCn1c(-c2ccccc2Cl)n[nH]c1=S	none (no result: GalR3 antag) | GalR3 antag conf inactive | HEK-CNG parental inactive
O=C(NCc1ccccc1)[C@H]1CCCN1C(=O)[C@H]1CCCN1C(=O)c1ccc(F)c(C(F)(F)F)c1	none (no result: NR2E3 ag-1, 697 NFkB inh, NR2E3 ag-2, Jurkat NFkB inh, Gli-Sufu antag)
O=C(NCc1ccccc1)N1CCN(c2ccc(Cl)c(Cl)c2)CC1	NR2E3 ag-1 77.1 | NR2E3 ag conf 92.6 | GAL4-VP16 luc 75.6
O=C(c1cc(S(=O)(=O)N2CCN(c3ccccc3)CC2)ccc1Cl)N1CCCC(C(F)(F)F)C1 (stereo not drawn)	NR2E3 ag-1 82 | NR2E3 ag conf 92 | GAL4-VP16 luc 76
O=S(=O)(Nc1ccc2c(c1)OCCO2)c1ccc2oc3ccccc3c2c1	NR2E3 ag-1 81 | NR2E3 ag conf 84 | GAL4-VP16 luc inactive
C=CCOc1ccccc1CNc1ccc2c(c1)OCCO2	none (no result: GalR3 antag) | NR2E3 ag conf inactive | GAL4-VP16 luc inactive
CC(=O)c1c(N2CCCCC2)nc(=S)n(-c2ccccc2)c1C	none (no result: GalR3 antag) | GalR3 antag conf inactive | HEK-CNG parental inactive
Cc1ccc2cc3cc(C(=O)NCc4ccco4)oc3nc2c1	none | NR2E3 ag conf inactive | GAL4-VP16 luc inactive
COc1ccc(N2C(=O)CC(Cc3ccccc3)C2=O)cc1 (stereo not drawn)	none
CCOC(=O)C1(Cc2ccc(Cl)cc2)CCN(C(C)Cc2ccc(O)c(OC)c2)CC1 (stereo not drawn)	Gli-Sufu antag 71.5 | NR2E3 ag conf 85.9 | GAL4-VP16 luc 74.9
COc1ccc(NC(=O)C2Cc3c(-c4cccc(F)c4)ccnc3O2)cc1OC (stereo not drawn)	NR2E3 ag-1 73.1 (no result: 697 NFkB inh, NR2E3 ag-2, Jurkat NFkB inh, Gli-Sufu antag) | NR2E3 ag conf inactive | GAL4-VP16 luc inactive
COc1ccc(NC(=O)CSc2nc3sc(C)cc3c(=O)n2C)c(OC)c1	none | NR2E3 ag conf inactive | GAL4-VP16 luc inactive
CCCCCCCCCC[n+]1cccc2c3ccccc3ccc21	NR2E3 ag-1 95.7, GalR3 antag 49.8, Gli-Sufu antag 89.2 (no result: 697 NFkB inh, NR2E3 ag-2, Jurkat NFkB inh) | NR2E3 ag conf 99.6 | GAL4-VP16 luc 93.6 | GalR3 antag conf 50.6 | HEK-CNG parental 8.2
C=CCC1(CC=C)CCCN1C(=O)c1cc(COc2cncc(Cl)c2)on1	NR2E3 ag-1 89.6, GalR3 antag 45.4 (no result: Gli-Sufu antag) | NR2E3 ag conf 86.6 | GAL4-VP16 luc inactive | GalR3 antag conf 62.4 | HEK-CNG parental inactive
N#Cc1c(-c2cccs2)nc(SCc2ccc(Cl)cc2)[nH]c1=O	NR2E3 ag-1 78 (no result: NR2E3 ag-2) | NR2E3 ag conf 97 | GAL4-VP16 luc inactive
CC(=O)c1cccc(N=c2scc(-c3ccc(S(=O)(=O)N4CCOCC4)cc3)n2CCO)c1	GalR3 antag 114 | NR2E3 ag conf 82 | GAL4-VP16 luc 77
O=C(Nc1ccccc1)N1CCC(C(=O)N2CCN(c3ccccc3F)CC2)CC1	none
S=c1nc2ccccc2c2nc(-c3ccccc3Br)[nH]n12	NR2E3 ag-1 78.3 | NR2E3 ag conf inactive | GAL4-VP16 luc inactive
CN(CCOc1ccc(Cl)cc1)C(=O)c1cccc(S(=O)(=O)N2CCN(Cc3ccccc3)CC2)c1	NR2E3 ag-1 83.6, GalR3 antag 31.2 (no result: 697 NFkB inh, NR2E3 ag-2, Jurkat NFkB inh) | NR2E3 ag conf 92.1 | GAL4-VP16 luc 73.9 | GalR3 antag conf 83.9 | HEK-CNG parental inactive
COc1ccc(C[C@@H]2OC3(C=CC(=O)C=C3)O[C@H]2Cc2ccc(OC)cc2)cc1	NR2E3 ag-1 97 (no result: 697 NFkB inh, GalR3 antag, NR2E3 ag-2, Jurkat NFkB inh) | NR2E3 ag conf 96 | GAL4-VP16 luc inactive
O=C(NCc1ccncc1)c1cccc(S(=O)(=O)N2CCc3ccccc32)c1	none (no result: 697 NFkB inh, Jurkat NFkB inh) | NR2E3 ag conf inactive | GAL4-VP16 luc inactive
CC(C)C[C@@H](CN1CCC[C@@H]1CN1C(=S)NC[C@@H]1Cc1ccc(O)cc1)N1C[C@H](Cc2ccccc2)N(CCc2ccccc2)C1=S	none (no result: 697 NFkB inh, GalR3 antag, NR2E3 ag-2, Jurkat NFkB inh, Gli-Sufu antag) | NR2E3 ag conf inactive | GAL4-VP16 luc inactive
COc1cccc(CNC(=O)[C@@H]2CCCN2C(=O)[C@H]2CCCCN2C(=O)c2cccc3ccccc23)c1	NR2E3 ag-1 85.7 (no result: 697 NFkB inh, GalR3 antag, NR2E3 ag-2, Jurkat NFkB inh, Gli-Sufu antag) | NR2E3 ag conf 80.7 | GAL4-VP16 luc inactive
CSc1nc2ccc(S(=O)(=O)NC3CCCCC3)cc2s1	none | NR2E3 ag conf inactive | GAL4-VP16 luc inactive
Cc1ccc(-c2nc3c4ccccc4ccn3c2Cc2cccc(F)c2)cc1	none (no result: NR2E3 ag-1, 697 NFkB inh, NR2E3 ag-2, Jurkat NFkB inh, Gli-Sufu antag)
CCc1nn(CC(=O)NCCCN2CCN(CC)CC2)c(=O)c2cc3occc3n12	none
CC(NC(=O)c1cc(S(=O)(=O)N(C)C)ccc1Cl)c1ccc(-n2ccnc2)cc1 (stereo not drawn)	none
CN(C)S(=O)(=O)N1CCC(Oc2ccc(C(=O)N3C[C@@H]4CCC[C@H]3C4)cc2)CC1	none
O=C(NCC1CCCO1)c1ccc[nH]1 (stereo not drawn)	none
CCCCCC[N+](C)(C)CCSSCC[N+](C)(C)CCCCCC	none
CCC(C)Nc1nc(C)nc2c1oc1ccccc12 (stereo not drawn)	none
CCOC(=O)C1(Cc2cccc(OC)c2)CCCN(Cc2cc(OC)c(O)c(OC)c2)C1 (stereo not drawn)	none
Clc1ccc(CSc2nnc(Cn3cnc4ccccc43)o2)cc1	GalR3 antag 33 | NR2E3 ag conf 80 | GAL4-VP16 luc inactive
Cc1ccc(Cc2cnc(N3C(=N)SC(C)C3=O)s2)cc1 (stereo not drawn)	NR2E3 ag-1 102 | NR2E3 ag conf 101 | GAL4-VP16 luc inactive
CCOc1cc(C(=O)OCc2ccc([N+](=O)[O-])cc2)ccc1OCC(=O)N1CCOCC1	none
